Activity calls are given as the source filed them. No cut-off for these calls is given here.
How the values were obtained:
Aromatase = target: T1, Aromatase (Homo sapiens, UniProt P11511); experiment: Inhibition of aromatase activity in human placental microsomes at 5 uM; parameters: species or system Placenta
T1 sequence (P11511 whole entry): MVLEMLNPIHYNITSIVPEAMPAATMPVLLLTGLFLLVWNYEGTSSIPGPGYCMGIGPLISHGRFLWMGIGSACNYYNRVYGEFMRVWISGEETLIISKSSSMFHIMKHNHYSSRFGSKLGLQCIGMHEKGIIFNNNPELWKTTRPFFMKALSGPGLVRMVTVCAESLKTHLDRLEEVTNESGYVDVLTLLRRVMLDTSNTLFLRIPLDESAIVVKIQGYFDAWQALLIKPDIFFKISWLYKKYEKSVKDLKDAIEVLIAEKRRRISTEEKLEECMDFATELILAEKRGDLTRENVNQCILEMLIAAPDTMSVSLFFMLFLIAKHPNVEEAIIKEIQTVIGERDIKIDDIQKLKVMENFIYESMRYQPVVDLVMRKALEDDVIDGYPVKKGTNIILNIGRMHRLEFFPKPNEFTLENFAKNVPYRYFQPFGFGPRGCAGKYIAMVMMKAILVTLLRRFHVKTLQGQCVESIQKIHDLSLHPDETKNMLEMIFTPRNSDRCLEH
Procedure, shortened: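 Human term placental microsomes (50 µg protein) incubated with 100 nM [1β-3H]androst-4-ene-3,17-dione for 15 min at 37 °C, compound at 5 µM. Quenched with chloroform; released 3H2O counted. Triplicates, with background taken from boiled microsomes. 50 µM aminoglutethimide served as positive control. Normalized to vehicle; three independent determinations.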

SK-BR-3 = experiment: Reduction in CYP19 mRNA expression in SKBr3 cells after 24h exposure to 25uM relative to control; type: functional, cell-based; settings: Homo sapiens
Procedure, shortened: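 SK-BR-3 cells were exposed 24 h to 25 µM agent or vehicle and total RNA isolated. DNase-treated RNA (2 µg) was reverse transcribed with random hexamers. CYP19 transcripts were quantified by real-time PCR (50 cycles, 95 °C 15 s / 60 °C 1 min), with 18S rRNA as housekeeping reference, relative to vehicle control.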

MDA-MB-231 = experiment: Reduction in PGE2 levels in MDA-MB-231 cell; type: functional, cell-based; settings: Homo sapiens
Procedure, shortened: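 MDA-MB-231 cells in phenol red-free MEM with 10% FBS were plated at 15 × 10^4 per dish, adhered overnight, then serum-starved 24 h. They were then treated 24 h at 37 °C with 25 µM agent or DMSO. PGE2 in the medium was measured by ELISA and normalized to total protein from NaOH extracts; mean ± SEM, n = 6.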

| SMILES | Inhibition (Aromatase) | Activity (SK-BR-3) | Activity (MDA-MB-231) |
| --- | --- | --- | --- |
| COc1cc([N+](=O)[O-])ccc1N(C)S(C)(=O)=O | Not Active | – | – |
| CCC(CC)Oc1cc([N+](=O)[O-])ccc1NS(C)(=O)=O | Not Active | Active | Active |
| COc1cc([N+](=O)[O-])ccc1NS(C)(=O)=O | Not Active | – | – |
| CCCOc1cc([N+](=O)[O-])ccc1N(C)S(C)(=O)=O | Not Active | – | – |
| CCCCCCOc1cc([N+](=O)[O-])ccc1N(C)S(C)(=O)=O | Not Active | – | – |
| CCCCCCCCCOc1cc([N+](=O)[O-])ccc1NS(C)(=O)=O | Not Active | – | – |
| CCCCCCOc1cc([N+](=O)[O-])ccc1NS(C)(=O)=O | Not Active | – | – |
| CC(C)Oc1cc([N+](=O)[O-])ccc1NS(C)(=O)=O | Not Active | – | – |
| CN(c1ccc([N+](=O)[O-])cc1OC1CCCCC1)S(C)(=O)=O | Not Active | Active | inactive |
| CCCOc1cc([N+](=O)[O-])ccc1NS(C)(=O)=O | Not Active | – | – |
| CS(=O)(=O)Nc1ccc([N+](=O)[O-])cc1OCC1CCCCC1 | Not Active | – | – |
| CN(c1ccc([N+](=O)[O-])cc1OC1CCCC1)S(C)(=O)=O | Not Active | – | inactive |
| CS(=O)(=O)Nc1ccc([N+](=O)[O-])cc1OC1CCCCC1 [NS-398] | Not Active | Active | Active |
| CCCCCCCCCOc1cc([N+](=O)[O-])ccc1N(C)S(C)(=O)=O | Not Active | – | – |
| CC(C)Oc1cc([N+](=O)[O-])ccc1N(C)S(C)(=O)=O | Not Active | – | – |
| CCC(CC)Oc1cc([N+](=O)[O-])ccc1N(C)S(C)(=O)=O | Not Active | Active | inactive |
| CN(c1ccc([N+](=O)[O-])cc1OCC1CCCCC1)S(C)(=O)=O | Not Active | – | inactive |
| CS(=O)(=O)Nc1ccc([N+](=O)[O-])cc1OC1CCCC1 | Not Active | – | Active |

Reference: ChEMBL document CHEMBL1138124, “Novel sulfonanilide analogues suppress aromatase expression and activity in breast cancer cells independent of COX-2 inhibition” (J Med Chem, 2006)
